The source of these data is ChEMBL document CHEMBL2321840, “Synthesis and structure-activity relationships of indazole arylsulfonamides as allosteric CC-chemokine receptor 4 (CCR4) antagonists” (J Med Chem, 2013).

In brackets after ≈: the same amount, converted by molar mass.

Data set [1] can be described thus: Plasma protein binding in human by equilibrium dialysis technique. The class given is ADME, cell-free. The following applies: read-out: PPB (converted). The method, boiled down:
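Rapid equilibrium dialysis in CD rat, beagle dog or human plasma, with compound at a nominal 1 μg/mL; n = 3.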
For orientation: In equilibrium dialysis only unbound substance equilibrates across the membrane.

Data set [2] in a line: Volume of distribution at steady state in CD rat at 1 mg/kg, iv and 1 mg/kg, po. It is filed as ADME, organism-based. The conditions noted are these: in vivo, read-out: Vdss. The method, boiled down:
(§1)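 CD rat pharmacokinetics, with compounds given as solutions in DMSO–PEG200–H₂O (5:45:50); one analogue used a 10:40:50 ratio.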

Data set [3] concerns the target T1, C-C chemokine receptor type 4 (Homo sapiens, UniProt P51679).
T1 sequence (P51679 whole entry): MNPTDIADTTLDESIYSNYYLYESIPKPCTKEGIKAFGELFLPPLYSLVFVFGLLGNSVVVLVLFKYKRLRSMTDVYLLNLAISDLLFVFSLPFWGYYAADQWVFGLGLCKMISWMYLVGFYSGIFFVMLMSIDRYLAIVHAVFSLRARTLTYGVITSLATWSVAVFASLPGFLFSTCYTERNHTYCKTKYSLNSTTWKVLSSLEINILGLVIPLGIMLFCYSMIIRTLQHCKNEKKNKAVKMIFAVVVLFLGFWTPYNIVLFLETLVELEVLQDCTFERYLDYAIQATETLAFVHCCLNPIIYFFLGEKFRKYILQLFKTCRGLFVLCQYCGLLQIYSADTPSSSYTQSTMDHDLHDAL
Description: Antagonist activity at human recombinant CCR4 receptor expressed in CHO cell membranes by [35S]GTPgammaS binding assay. The class given is functional. Background: GTPγS resists hydrolysis and so accumulates on activated G proteins.

Data set [4] is described as follows: in vivo. The following applies: beagle, dog, iv, 0.5 mg/kg.
The nature of data set [5]: (§2) Volume of distribution at steady state in Beagle dog at 0.5 mg/kg, iv. It is filed as ADME, organism-based, Canis lupus familiaris. The arrangement: dose 0.5 mg/kg, route intravenous. The conditions noted are these: beagle, in vivo, read-out: Vdss.
Data set [6] is described as follows: Kinetic solubility of the compound by chemiluminescent nitrogen detection assay. The class given is physicochemical. The conditions noted are these: read-out: Kinetic_solubility.
Data set [7] can be described thus: in vivo. The conditions noted are these: beagle, dog, iv, 0.5 mg/kg. This is another data set of the same source.
Data set [8] in a line: Oral bioavailability in Beagle dog at 1 mg/kg. It is filed as ADME, organism-based, Canis lupus familiaris. The following applies: in vivo.
Data set [9] in a line: in vivo. The conditions noted are these: CD, rat, iv, 1 mg/kg.
A short description of data set [10]: Oral bioavailability in CD rat at 1 mg/kg. It is filed as ADME, organism-based. The conditions noted are these: in vivo. In outline:
as §1

The nature of data set [11]: in vivo. The following applies: CD, rat, iv, 1 mg/kg. The source holds these as a separate data set.
Data set [12] in a line: Lipophilicity, log D of the compound by chromatographic analysis. The class given is physicochemical. In outline:
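Chromatographic log D measured at pH 7.4.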

The target in data set [13] is T1, C-C chemokine receptor type 4. Description: Antagonist activity at CCR4 receptor in human whole blood assessed as F-actin polymerization after 30 mins by FACS-based flow cytometric analysis. The following applies: read-out: pA2 (converted). (In flow cytometry, cells or beads pass a laser one at a time.)
For data set [14], the system named is Canis familiaris. The description is as §2. It is filed as ADME, organism-based, Canis lupus familiaris. The arrangement: dose 0.5 mg/kg, route intravenous. The following applies: in vivo.
For data set [15], the species on record is Canis familiaris. The following applies: dog, in vivo, iv, 0.5 mg/kg.
Data set [16] is described as follows: Equilibrium solubility of the compound in water after 24 hrs by HPLC analysis. The class given is physicochemical. In outline: (§3)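 Solid compound was equilibrated 24 h in the stated medium: water, SGF pH 1.6, FeSSIF pH 6.5, FaSSIF pH 6.5 or saline. Dissolved compound was quantified by HPLC.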
Data set [17] is described as follows: Equilibrium solubility of the compound in fed-state simulated intestinal fluid at pH 6.5 after 24 hrs by HPLC analysis. The class given is physicochemical. The method, boiled down:
as §3

Data set [18] in a line: Equilibrium solubility of the compound in fasted-state simulated intestinal fluid at pH 6.5 after 24 hrs by HPLC analysis. The class given is physicochemical. In outline:
as §3

The nature of data set [19]: Equilibrium solubility of the compound in simulated gastric fluid at pH 1.6 after 24 hrs by HPLC analysis. The class given is physicochemical. In outline: as §3
The nature of data set [20]: Dissociation constant, pKa of the compound. The class given is physicochemical.

What is called IC50 is the point on the concentration scale where inhibition reaches its midpoint. As a reminder, the half-life is the time in which the quantity being followed falls by half. Low values mean fast loss, high ones slow loss. By clearance is commonly meant the rate of elimination divided by the concentration. Read a low clearance as a low capacity for elimination. For orientation: bioavailability means dose-corrected exposure relative to a reference, in per cent. A low value points to poor availability. A word on the chromatographic logD: it is a lipophilicity value derived from retention on a column. Higher therefore signals a more lipophilic compound. As to `COc1cccc2c1c(NS(=O)(=O)c1ccc(Cl)s1)nn2Cc1cccc(CNC(=O)[C@@H]2COCCN2)c1`, the fraction unbound in data set [1] was 0.018. For the same compound, the Vd was 0.78 L/kg in data set [2] and 3 L/kg in [5]. For the same compound, in data set [3], the IC50 was 0.0158 µM. Moreover, the half-life was 2.6 h in “in vivo [4]” and 1.2 h in the data set “in vivo [9]”. In addition, the solubility kinetic in data set [6] was no less than 212 µg/mL. Moreover, the clearance in “in vivo [7]” stood at 41 mL/min/kg; in “in vivo [11]” it was 18 mL/min/kg. Moreover, the bioavailability in [8] worked out at 39%; in data set [10], 32%. Moreover, in [12], the chromatographic logD worked out at 3.9. Also, the Kb in data set [13] was 0.0794 µM.
A word on the Vdss: it is a proportionality between amount in the body and measured concentration, not a real space. Regarding `COc1cccc2c1c(NS(=O)(=O)c1ccc(Cl)s1)nn2Cc1cccc(CNC(=O)[C@@H]2CCCCN2)c1`, the fraction unbound in data set [1] is 0.078. Also, the Vd in data set [2] came to 2.6 L/kg. In addition, the IC50 in data set [3] is 0.0158 µM. The compound also yielded a Vdss with Canis familiaris [14] of 11 L/kg. Also, the solubility kinetic in data set [6] is no less than 220 µg/mL. In addition, the half-life in “in vivo [9]” was 3 h. In addition, the bioavailability in [10] is less than 1%. The t1/2 in the data set filed under Canis familiaris [15] came out at 0.95 h. Further, in “in vivo [11]”, the clearance turned out to be 29 mL/min/kg. Besides, in data set [12], the chromatographic logD worked out at 3.3. The Kb in data set [13] was 0.126 µM.
Take `CN[C@H](C)C(=O)NCc1cccc(Cn2nc(NS(=O)(=O)c3ccc(Cl)s3)c3c(OC)cccc32)c1`: the fraction unbound in [1] was 0.054. The Vd in [2] came to 0.79 L/kg; in [5] it was 6 L/kg. The half-inhibitory concentration (IC50) in data set [3] was 0.0158 µM. The half-life in “in vivo [4]” is 5.9 h; in “in vivo [9]”, 0.8 h. For the same compound, in data set [6], the solubility kinetic worked out at 191 µg/mL (≈ 348 µM). Further, the clearance in “in vivo [7]” and in “in vivo [11]” was 17 mL/min/kg each time. The bioavailability in [8] came to 81%; in [10], 19%. The chromatographic logD in data set [12] worked out at 3.1. Further, the Kb in [13] was 0.2 µM.
As usually defined, the solubility (thermodynamic) is the concentration in solution at equilibrium with solid. Regarding `COc1cc(F)cc2c1c(NS(=O)(=O)c1ccc(Cl)s1)nn2Cc1cccc(CNC(=O)C(C)(C)O)c1`, the Vd in [2] was 1.5 L/kg. Further, the IC50 in [3] was 0.0158 µM. For the same compound, the thermodynamic solubility at 24 h in data set [16] is 32 µg/mL (≈ 56.4 µM); in data set [17], 33 µg/mL (≈ 58.2 µM); in [18], 36 µg/mL (≈ 63.5 µM); in data set [19] it was 1 µg/mL (≈ 1.76 µM). Moreover, the solubility kinetic in data set [6] is no less than 198 µg/mL. Moreover, in “in vivo [9]”, the half-life was 1.8 h. The bioavailability in data set [10] amounted to 90%. In the data set “in vivo [11]”, this compound had a clearance of 19 mL/min/kg. In data set [12], this compound gave a chromatographic logD of 4.2. The Kb in data set [13] is 0.631 µM.
`COc1cccc2c1c(NS(=O)(=O)c1ccc(Cl)s1)nn2Cc1cccc(CNC(=O)C(C)(C)N)c1`: the fraction unbound in data set [1] was 0.04. For the same compound, the Vd in [2] came to 0.84 L/kg; in data set [5], 5 L/kg. The IC50 in data set [3] is 0.0158 µM. Also, the half-life in “in vivo [4]” was 2.4 h; in the data set “in vivo [9]”, 1.3 h. Further, the solubility kinetic in data set [6] is no less than 180 µg/mL. Further, the clearance in “in vivo [7]” was found to be 18 mL/min/kg; in “in vivo [11]”, 15 mL/min/kg. The bioavailability in [10] is 29%. This compound returned a chromatographic logD in data set [12] of 3.3. For the same compound, the Kb in [13] is 0.141 µM.
By pKa is commonly meant the pH at which an ionisable group is half protonated. High values mean a weaker acid or stronger base, low ones a stronger acid or weaker base. On to `COc1cccc2c1c(NS(=O)(=O)c1ccc(Cl)s1)nn2Cc1cccc(CNC(C)=O)c1`, for which the fraction unbound in data set [1] was 0.005. Moreover, in data set [20], the pKa came to 6.6. In addition, the Vd in [5] was determined as 3.2 L/kg. Besides, the solubility kinetic in data set [6] was no less than 124 µg/mL. Further, in data set [8], the bioavailability stood at 49%. Further, the chromatographic logD in [12] worked out at 4.1.
